Laboratory results as given in ChEMBL document CHEMBL1139331, “Molecular modelling studies, synthesis and biological activity of a series of novel bisnaphthalimides and their development as new DNA topoisomerase II inhibitors” (Bioorg Med Chem, 2009).
The source made the active and inactive calls. No cut-off for these calls is given here.

How the values were obtained:
[1] = test system: HT-29; assay: Cytotoxicity against human HT-29 cells after 72 hrs by MTT assay; assay type: functional, cell-based; conditions: HT-29, 72 h
How it was run: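 HT-29 cells, grown in DMEM with 2 mM L-glutamine, 10% heat-inactivated FBS and 1% penicillin/streptomycin at 37 °C, seeded at 1 × 10⁵ cells/ml and exposed 72 h to a range of compound concentrations in DMSO. Cells were then given MTT 3 h, formazan dissolved in SDS/formamide lysis buffer pH 4.7, and absorbance read at 620 nm. Values are % of untreated control; IC50 is from ≥3 experiments.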

[2] = test system: HT-29; assay: Induction of apoptosis in human HT-29 cells assessed as hypodiploid DNA content at 0.5 uM after 48 hrs using propidium iodide staining by flow cytometry; assay type: functional, cell-based
How it was run: (§1)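 Cultured HT-29 cells were plated at 5 × 10⁵ per 6-cm dish the day before treatment, then exposed 48 h to 0.1–5 μM. Cells were washed in PBS and taken up in 0.1% sodium citrate, 0.1% Triton X-100 and 50 μg/ml PI for 30 min at 4 °C in the dark. Nuclei were run by flow cytometry with debris gated out by forward scatter, and % hypodiploid nuclei counted. Three experiments in triplicate.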

[3] = test system: HT-29; assay: Induction of apoptosis in human HT-29 cells after 48 hrs assessed as hypodiploid DNA content using propidium iodide staining by flow cytometry; assay type: functional, cell-based; how it was run: as §1
[4] = test system: HT-29; assay: Induction of apoptosis in human HT-29 cells after 48 hrs using propidium iodide staining by flow cytometry in presence of Z-VAD-FMK; assay type: functional, cell-based
How it was run: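 HT-29 cells were pretreated with the general caspase inhibitor Z-VAD-FMK at 50 μM for 30 min before compound was added, then incubated 48 h. Nuclei were stained with PI in 0.1% citrate/0.1% Triton X-100 for 30 min at 4 °C in the dark. Hypodiploid % was scored by flow cytometry. Three experiments in triplicate; Bonferroni test.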

[5] = target: DNA topoisomerase 2-alpha (Homo sapiens) (UniProt P11388); assay: Inhibition of human recombinant topoisomerase 2alpha-mediated pBR322 DNA cleavage after 30 mins
[6] = test system: HT-29; assay: Blockade of cell cycle progression in human HT-29 cells; assay type: functional, cell-based
[7] = target: DNA topoisomerase 2-alpha (Homo sapiens) (UniProt P11388); assay: Inhibition of human recombinant topoisomerase 2alpha-mediated pBR322 DNA cleavage at 10 uM after 30 mins
[8] = test system: HT-29; assay: Induction of apoptosis in human HT-29 cells assessed as hypodiploid DNA content at 0.1 uM after 48 hrs using propidium iodide staining by flow cytometry; assay type: functional; how it was run: as §1

DNA topoisomerase 2-alpha (Homo sapiens), sequence (P11388 whole entry): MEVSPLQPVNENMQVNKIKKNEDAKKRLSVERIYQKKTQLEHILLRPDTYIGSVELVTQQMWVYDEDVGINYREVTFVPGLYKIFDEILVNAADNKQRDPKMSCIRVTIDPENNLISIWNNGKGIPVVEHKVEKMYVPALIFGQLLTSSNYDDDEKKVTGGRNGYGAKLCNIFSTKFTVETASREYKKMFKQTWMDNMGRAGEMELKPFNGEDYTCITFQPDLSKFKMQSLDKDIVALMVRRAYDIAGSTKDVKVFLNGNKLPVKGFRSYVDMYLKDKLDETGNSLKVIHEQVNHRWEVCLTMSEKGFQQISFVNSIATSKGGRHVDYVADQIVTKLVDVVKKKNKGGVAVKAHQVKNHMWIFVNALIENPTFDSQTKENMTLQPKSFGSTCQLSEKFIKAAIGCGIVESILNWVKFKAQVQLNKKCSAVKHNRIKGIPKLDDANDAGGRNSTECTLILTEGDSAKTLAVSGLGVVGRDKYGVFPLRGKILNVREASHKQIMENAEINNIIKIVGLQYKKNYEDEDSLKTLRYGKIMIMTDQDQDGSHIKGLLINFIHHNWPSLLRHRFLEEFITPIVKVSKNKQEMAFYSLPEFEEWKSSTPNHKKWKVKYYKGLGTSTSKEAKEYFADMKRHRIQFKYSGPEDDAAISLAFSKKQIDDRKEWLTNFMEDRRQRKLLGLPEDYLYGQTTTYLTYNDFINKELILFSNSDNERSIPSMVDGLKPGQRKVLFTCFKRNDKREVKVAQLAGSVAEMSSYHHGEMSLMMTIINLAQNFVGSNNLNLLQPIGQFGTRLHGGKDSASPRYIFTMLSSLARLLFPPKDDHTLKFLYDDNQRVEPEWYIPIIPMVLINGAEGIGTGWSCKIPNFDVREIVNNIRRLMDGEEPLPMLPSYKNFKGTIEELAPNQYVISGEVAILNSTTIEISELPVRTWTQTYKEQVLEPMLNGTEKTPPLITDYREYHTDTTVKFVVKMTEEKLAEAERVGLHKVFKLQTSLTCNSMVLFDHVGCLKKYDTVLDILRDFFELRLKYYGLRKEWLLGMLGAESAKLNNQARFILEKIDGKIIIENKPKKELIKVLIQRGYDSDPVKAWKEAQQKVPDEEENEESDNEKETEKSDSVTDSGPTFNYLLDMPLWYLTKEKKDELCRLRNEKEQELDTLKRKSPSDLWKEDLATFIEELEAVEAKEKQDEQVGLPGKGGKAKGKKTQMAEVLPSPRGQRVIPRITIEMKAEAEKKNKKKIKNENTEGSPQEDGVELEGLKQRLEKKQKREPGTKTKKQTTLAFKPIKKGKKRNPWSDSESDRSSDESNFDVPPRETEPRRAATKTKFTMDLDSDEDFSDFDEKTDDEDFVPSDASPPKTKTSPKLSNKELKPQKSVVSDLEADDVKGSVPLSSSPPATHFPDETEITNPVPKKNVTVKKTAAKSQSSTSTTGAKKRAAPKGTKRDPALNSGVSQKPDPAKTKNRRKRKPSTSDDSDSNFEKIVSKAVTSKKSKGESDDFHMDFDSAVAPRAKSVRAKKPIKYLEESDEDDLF

**Q.** For `O=C1c2cccc3cc([N+](=O)[O-])cc(c23)C(=O)N1CCCNC1CC1NCCCN1C(=O)c2cccc3cc([N+](=O)[O-])cc(c23)C1=O` (stereo not given), which IC50 [1] is on record?
**A.** 3300 nM

**Q.** What about the Activity [2] of the same compound?
**A.** Active

**Q.** And the Activity [3]?
**A.** Dose-dependent effect

**Q.** And the Activity [4]?
**A.** inactive

**Q.** What about the Activity [5] of the same compound?
**A.** inactive

**Q.** And the Activity [6]?
**A.** inactive

**Q.** Which IC50 [1] does the source give for `O=C1c2cccc3cccc(c23)C(=O)N1CCNCCCNCCN1C(=O)c2cccc3cccc(c23)C1=O` [ELINAFIDE] here?
**A.** 38 nM

**Q.** Which results are given for `C[C@@H]1CN(CCN2C(=O)c3cccc4cc([N+](=O)[O-])cc(c34)C2=O)C[C@H](C)N1CCN1C(=O)c2cccc3cc([N+](=O)[O-])cc(c23)C1=O`?
**A.** IC50 [1]: 6100 nM; Activity [6]: inactive

**Q.** For `O=C1c2cccc3cc([N+](=O)[O-])cc(c23)C(=O)N1CCN1CCN(CCN2C(=O)c3cccc4cc([N+](=O)[O-])cc(c34)C2=O)CC1`, which IC50 [1] is on record?
**A.** 2100 nM

**Q.** And the Activity [6]?
**A.** inactive

**Q.** With `O=C1c2cccc3cc([N+](=O)[O-])cc(c23)C(=O)N1CCCCNCCNCCCNCCNCCCCN1C(=O)c2cccc3cc([N+](=O)[O-])cc(c23)C1=O` as the compound, how does the IC50 [1] read?
**A.** 160 nM

**Q.** And the Activity [7]?
**A.** Active

**Q.** What does the source list for `O=C1c2cccc3cc([N+](=O)[O-])cc(c23)C(=O)N1CCNCCNCCN1C(=O)c2cccc3cc([N+](=O)[O-])cc(c23)C1=O`?
**A.** IC50 [1]: 200 nM; Activity [5]: inactive; Activity [6]: inactive

**Q.** For `O=C1c2cccc3cc([N+](=O)[O-])cc(c23)C(=O)N1CCCNCCNCCCN1C(=O)c2cccc3cc([N+](=O)[O-])cc(c23)C1=O`, which IC50 [1] is on record?
**A.** 501 nM

**Q.** What about the Activity [8] of the same compound?
**A.** 40%

**Q.** And the Activity [3]?
**A.** Dose-dependent effect

**Q.** What about the Activity [4] of the same compound?
**A.** inactive

**Q.** And the Activity [5]?
**A.** inactive

**Q.** What about the Activity [6] of the same compound?
**A.** inactive

**Q.** What does the source list for `O=C1c2cccc3cc([N+](=O)[O-])cc(c23)C(=O)N1CCN1CC2CCC(C1)N2CCN1C(=O)c2cccc3cc([N+](=O)[O-])cc(c23)C1=O`?
**A.** IC50 [1]: 7300 nM; Activity [6]: inactive

**Q.** With `O=C1c2cccc3cccc(c23)C(=O)N1CCCCNCCNCCCNCCNCCCCN1C(=O)c2cccc3cccc(c23)C1=O` as the compound, how does the IC50 [1] read?
**A.** 6100 nM
